Screens: PubChem, Sanford-Burnham Center for Chemical Genomics
G6PDH counter = inhibits Leuconostoc G6PDH, flagging false hits in G6PDH-based assays; Purified L. mesenteroides G6PDH, diaphorase/resazurin coupled fluorescence, 45 min; inhibition, % at 5 µM; 200,000 compounds, 0.12% hits; AID 1020; in the data active = inhibition above about 50%
PfG6PD inh = PfG6PD (Plasmodium falciparum) enzyme inhibition. PfGluPho enzyme, NADPH resazurin-diaphorase fluorescence. inhibition, % at 20 µM. 350,000 compounds, 0.78% hits;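 active = inhibition reaching at least a set limit at 20 µM in the primary screen, cut at about 59% in these data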;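 also: 0% = DMSO wells with substrate and 100% = DMSO wells lacking glucose-6-phosphate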
Diaphorase inh = inhibits diaphorase or chemically oxidizes, flagging diaphorase assay artifacts. diaphorase resazurin-to-resorufin fluorescence, NADH, 16 min; bacterial (C. kluyveri) enzyme, not human. inhibition, % at 20 µM. 190,000 compounds, 0.69% hits. AID 1217;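 active = primary screen inhibition at 20 µM above a set limit, cut at about 50% in these data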;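 also: plate controls were DMSO with full reaction for no effect and wells lacking NADH for full effect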
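System: Diaphorase enzyme from Clostridium kluyveri | Amount: Enzyme working solution with 0.14 U/mL diaphorase | Benchmarks: No-NADH positive control and DMSO neutral control | Signal: Fluorescence of resorufin formed from resazurin, Ex 544/Em 590 nm | Schedule: 16-min room-temperature incubation before reading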
HKDC1 inhibitor = inhibitors of human hexokinase HKDC1. AID 493160. inhibition, % at 20 µM. recombinant HKDC1, G6PDH/diaphorase resazurin coupled fluorescence. Q2TB90. 340,000 compounds, 0.16% hits;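 active = inhibition above about 35% when tested at 20 µM, limit read from the data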;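 also: plate controls were DMSO wells with enzyme for no effect and DMSO wells lacking enzyme for full effect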
Target sequence (Q2TB90 whole entry, looked up): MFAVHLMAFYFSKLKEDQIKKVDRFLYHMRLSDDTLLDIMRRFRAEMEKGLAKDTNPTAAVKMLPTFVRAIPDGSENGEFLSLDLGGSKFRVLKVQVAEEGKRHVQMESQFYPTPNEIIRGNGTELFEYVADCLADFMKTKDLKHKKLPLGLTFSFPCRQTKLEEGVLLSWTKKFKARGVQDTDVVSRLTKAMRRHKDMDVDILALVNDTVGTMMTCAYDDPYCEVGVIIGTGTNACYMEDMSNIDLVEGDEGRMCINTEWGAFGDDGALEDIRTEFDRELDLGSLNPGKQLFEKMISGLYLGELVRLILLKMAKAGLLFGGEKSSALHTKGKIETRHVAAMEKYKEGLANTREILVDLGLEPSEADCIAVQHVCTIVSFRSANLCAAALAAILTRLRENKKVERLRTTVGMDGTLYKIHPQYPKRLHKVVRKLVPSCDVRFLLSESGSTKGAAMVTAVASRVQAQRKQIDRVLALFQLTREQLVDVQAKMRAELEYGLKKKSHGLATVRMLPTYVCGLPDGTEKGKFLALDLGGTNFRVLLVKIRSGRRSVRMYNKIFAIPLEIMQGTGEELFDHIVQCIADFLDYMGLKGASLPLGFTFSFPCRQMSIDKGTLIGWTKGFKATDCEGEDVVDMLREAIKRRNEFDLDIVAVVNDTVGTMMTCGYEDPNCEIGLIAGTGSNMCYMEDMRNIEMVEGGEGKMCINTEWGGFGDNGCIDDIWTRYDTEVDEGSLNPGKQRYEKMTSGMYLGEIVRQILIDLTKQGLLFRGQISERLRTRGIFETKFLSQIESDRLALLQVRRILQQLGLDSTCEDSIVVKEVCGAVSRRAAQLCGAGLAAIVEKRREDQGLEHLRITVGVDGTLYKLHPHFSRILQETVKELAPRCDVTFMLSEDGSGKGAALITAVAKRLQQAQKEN
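System: Recombinant HKDC1 hexokinase | Amount: HKDC1 at 5 µg/mL | Reagent: Glucose with 1 mM ATP | Doses: Single 20 µM dose | Incubation: Reaction time 90 min, room temperature, protected from light | Signal: Coupled resazurin fluorescence, excitation 525 nm, emission 613 nm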
PfG6PD confirm = PfG6PD inhibition, single-dose confirmed | shares compounds with PfG6PD inh | recombinant PfGluPho, NADPH-diaphorase-resazurin fluorescence | inhibition, % at 20 µM | 2,400 compounds, 34% hits;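 active = inhibition of at least 50% at 20 µM in any single replicate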;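 also: 0% = DMSO with substrate and 100% = DMSO lacking glucose-6-phosphate substrate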
Diaph ctr 10uM = counter-screen for P. falciparum G6PD inhibitors: diaphorase inhibitors, oxidizers. 820 compounds, 39% hits. diaphorase-coupled resazurin reduction, fluorescence, NADPH 10 uM. shares compounds with PfG6PD inh. AID 504862. inhibition, % at 20 µM;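 active = average inhibition reaching 50% or more with the compound at 20 µM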;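 also: resorufin red fluorescence formed as diaphorase reduces resazurin using NADPH; 0% = DMSO with enzyme and 100% = DMSO without enzyme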
Diaph ctr 30uM = inhibits diaphorase or oxidizes, flagging false PfG6PD hits | inhibition, % at 20 µM | shares compounds with PfG6PD inh | Diaphorase/resazurin coupled assay, resorufin fluorescence, 30 uM NADPH | AID 504863 | 820 compounds, 29% hits;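 active = inhibition averaging 50% or more, tested at 20 µM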;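 also: 0% = DMSO with enzyme and 100% = DMSO wells lacking diaphorase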
* = called active by the depositor; . = no result given. This is a sample that favours compounds with a hit; in the whole collection about 1.3% have one here.

SMILES | G6PDH counter | PfG6PD inh | Diaphorase inh | HKDC1 inhibitor | PfG6PD confirm | others
CN(C)S(=O)(=O)c1cccc(C(=O)Nc2cc(S(=O)(=O)N3CCOCC3)ccc2N2CCCC2)c1 | . | 66* | . | -11 | 34
O=c1oc2ccccc2cc1-c1ccccc1 | 6 | -10 | 10 | -11 | .
COc1cccc(C(=O)Nc2sc3c(c2C#N)CCN(C(C)=O)C3)c1 | 5 | 61* | 11 | -7 | 36
CCCN1CCN(C(=O)C(C)n2nc(C)c3sc4ccccc4c3c2=O)CC1 (configuration not stated) | . | -5 | . | 0 | .
CC(C(=O)NCC(=O)Nc1ccc(F)c(F)c1F)N1CCN(c2ccc(O)cc2)CC1 (configuration not stated) | . | 70* | . | 10 | 43
C=CCOc1c(CNc2ccc3[nH]c(=O)[nH]c3c2)cccc1OC | 11 | 21 | . | -1 | .
Nc1nc2ccccc2n1/N=C/c1ccc(-c2ccccc2)o1 | 0 | 80* | 9 | 4 | 13
CN1C[C@@H]2[C@@H]3C(=O)N(C)C(=O)[C@@H]3[C@](C)(C1=O)N2C(=O)c1ccccc1 | . | 6 | . | -3 | .
Cc1cc(C(=O)Nc2nnc(C(F)(F)F)s2)cs1 | . | 119* | . | 0 | 82* | Diaph ctr 10uM=77*;Diaph ctr 30uM=72*
CCCCCCC(=O)N/N=C/c1ccc(Br)cc1 | -13 | 18 | 17 | -5 | .
COc1ccc(N=c2oc3c(OC)cccc3cc2C(=O)NCc2ccco2)cc1OC | 1 | 6 | 2 | 18 | .
COc1ccc(NS(=O)(=O)c2ccc(N3CCCC3)c(NC(=S)Nc3cccc(C)c3C)c2)cc1 | 0 | 80* | 21 | -12 | 53* | Diaph ctr 10uM=-29;Diaph ctr 30uM=-12
CCOC(=O)c1cnc2c(OC)cccc2c1Nc1ccc2c(c1)OCCO2 | -8 | 68* | 20 | -2 | 29
Cc1cccc(N(CC(=O)N/N=C/c2cc([N+](=O)[O-])ccc2Cl)S(C)(=O)=O)c1C | 4 | 123* | 19 | -1 | 82* | Diaph ctr 10uM=79*;Diaph ctr 30uM=71*
COc1cc(C(=O)N2CCN(S(=O)(=O)c3cccc(F)c3)CC2)ccc1OCC(=O)N1CCOCC1 | . | -8 | . | -7 | .
Cc1cccc(C(=O)Nc2nnc(S(=O)(=O)N3CCC(C)CC3)s2)c1 | . | 70* | . | 1 | 23
COc1ccccc1S(=O)(=O)N(C)C[C@H]1OCc2cn(nn2)CCCC(=O)N([C@@H](C)CO)C[C@@H]1C | . | 14 | . | . | .
Oc1ccc(N2CCN(c3nc(-c4cccs4)nc4ccccc34)CC2)cc1 | . | 60* | . | 9 | 6
COC(=O)CCC(=O)OC1(C)C(=O)C=C2C=C(C3CC3)N(CCc3ccccn3)C=C2C1=O (configuration not stated) | . | 63* | . | 19 | 26
O=C(Nc1cc(C(F)(F)F)ccc1N1CCOCC1)C1Cc2ccccc2CN1C(=O)c1ccco1 (configuration not stated) | 2 | 81* | 31 | 4 | 23
Cc1nc(SCC(=O)c2ccc(F)cc2)n[nH]1 | 16 | 63* | 10 | -4 | -15
CCC(C)Sc1ccc([C@@H]2[C@@H]3C(=O)N(C)C(=O)[C@@H]3[C@]3(C(=O)OC)CCCCN23)cc1 (some centres not stated) | . | 8 | . | 0 | .
COc1ccc(N2CSC3=C(C#N)C(c4ccc(OC)c(OC)c4)CC(=O)N3C2)c(OC)c1 (configuration not stated) | 43 | 80* | 58* | 14 | 65* | Diaph ctr 10uM=5;Diaph ctr 30uM=11
COC(=O)c1cc2ccccc2c(-c2c(OC)c(C(=O)OC)cc3ccccc23)c1OC | 6 | 89* | 29 | 5 | 33
CC(C)C(=O)Nc1cc(S(=O)(=O)N2CCOCC2)ccc1N1CCCCC1 | . | 61* | . | -10 | -14
SMILES | G6PDH counter | PfG6PD inh | Diaphorase inh | HKDC1 inhibitor | PfG6PD confirm | others
Oc1cc2c(cc1O)C(c1ccccc1)CNCC2 (configuration not stated) | . | 47 | . | 2 | .
O=C(CN1CCN(c2ccc(O)cc2)CC1)Nc1ccc2c(c1)OCCO2 | 2 | 71* | 38 | 3 | 21
N#Cc1c(-c2cccnc2)cc(-c2ccccc2)nc1N | . | -6 | . | 1 | .
O=C(Nc1cc(S(=O)(=O)N2CCOCC2)ccc1N1CCCC1)c1ccc(Cl)cc1 | . | 60* | . | -6 | 45
Cn1cc(/C(Cc2ccccc2)=N\O)c2ccccc21 | 5 | 4 | 11 | 1 | .
COc1ccc(S(=O)(=O)N2CCOCC2)cc1NC(=O)c1ccc(=O)[nH]c1 | . | -11 | . | -6 | .
Nc1nc2ccccc2n1/N=C/c1cccnc1 | . | 19 | . | -5 | .
COc1ccc(/C=C/c2nc3ccccc3n2C)cc1 | 2 | 73* | 5 | -5 | 56* | Diaph ctr 10uM=50;Diaph ctr 30uM=44
Cc1cc2c(=Cc3ccc(N(C)C)cc3)c3ccccc3n2[n+]1C | . | 27 | . | -4 | .
Cc1ccc2cccc(S(=O)(=O)N3CCCc4ccccc43)c2n1 | 9 | 67* | 23 | 6 | 33
CCOC(=O)c1cnc2ccc(C(=O)OC)cc2c1NCCN1CCOCC1 | 2 | 71* | 3 | 1 | 16
CCCCN(CCCC)C(=O)c1sc2nc(N3CCOCC3)c3c(c2c1N)CCCC3 | . | 71* | . | 6 | -6
Cc1ccc(C(=O)NCC(=O)NCC(=O)OCC(=O)c2ccc([N+](=O)[O-])cc2)cc1 | -6 | 63* | 24 | -5 | 62* | Diaph ctr 10uM=-9;Diaph ctr 30uM=0
O=C(Nc1ccccn1)c1sc2cc([N+](=O)[O-])ccc2c1Cl | . | 70* | . | -22 | 61* | Diaph ctr 10uM=-15;Diaph ctr 30uM=-18
CC(=O)c1ccc(NC(=O)C2Cc3ccccc3CN2C(=O)c2ccccc2)cc1 (configuration not stated) | -12 | 68* | 16 | -7 | 37
COc1ccc(-c2cn3cc(Cl)ccc3n2)cc1OC | 9 | 133* | 8 | -2 | 77* | Diaph ctr 10uM=62*;Diaph ctr 30uM=57*
Cc1ccc(N2CC(NC(=O)N3CCN(C(=O)c4ccco4)CC3)CC2=O)cc1 (configuration not stated) | . | -15 | . | 2 | .
COCCOCCn1c(/C=C/c2ccccc2)nc2ccccc21 | -4 | 63* | 11 | -12 | 40
Oc1ccc(C=NN=Cc2ccco2)c(O)c1 | . | 11 | . | -4 | .
CC(CN1CCOCC1)OC(=O)c1cccc(Cl)c1 (configuration not stated) | . | -4 | . | -4 | .
CN(C)C(CNS(=O)(=O)c1cc([N+](=O)[O-])ccc1Cl)c1ccco1 (configuration not stated) | . | 32 | . | 11 | .
CCN(CC)c1ccc(N=C2C=CC(=O)C=C2NC(C)=O)cc1 | . | 121* | . | 11 | 99* | Diaph ctr 10uM=95*;Diaph ctr 30uM=98*
CCN1/C(=C2\SC(=S)N(Cc3ccccc3)C2=O)Sc2ccccc21 | -18 | -19 | 8 | -5 | .
O=C(Nc1sc2c(c1C(=O)O)CCC2)c1ccccc1 | 3 | 62* | 19 | 7 | 34
CCCn1c(N)c(C(=O)CN(C)CC(=O)Nc2cc(C)ccc2C)c(=O)[nH]c1=O | . | -10 | . | -2 | .
